Measured values reported in ChEMBL document CHEMBL1828615, “Synthesis of a series of 3,4-methanoarginines as side-chain conformationally restricted analogues of arginine” (Bioorg Med Chem, 2011).

Columns and labels:
[1] = molecular target: T1, Nitric oxide synthase, inducible (Mus musculus) (UniProt P29477); assay: Inhibition of mouse iNOS assessed as nitric oxide-mediated oxidation of haemoglobin-A0 at 300 uM using L-arginine by haemoglobin capture assay
T1 sequence (whole entry): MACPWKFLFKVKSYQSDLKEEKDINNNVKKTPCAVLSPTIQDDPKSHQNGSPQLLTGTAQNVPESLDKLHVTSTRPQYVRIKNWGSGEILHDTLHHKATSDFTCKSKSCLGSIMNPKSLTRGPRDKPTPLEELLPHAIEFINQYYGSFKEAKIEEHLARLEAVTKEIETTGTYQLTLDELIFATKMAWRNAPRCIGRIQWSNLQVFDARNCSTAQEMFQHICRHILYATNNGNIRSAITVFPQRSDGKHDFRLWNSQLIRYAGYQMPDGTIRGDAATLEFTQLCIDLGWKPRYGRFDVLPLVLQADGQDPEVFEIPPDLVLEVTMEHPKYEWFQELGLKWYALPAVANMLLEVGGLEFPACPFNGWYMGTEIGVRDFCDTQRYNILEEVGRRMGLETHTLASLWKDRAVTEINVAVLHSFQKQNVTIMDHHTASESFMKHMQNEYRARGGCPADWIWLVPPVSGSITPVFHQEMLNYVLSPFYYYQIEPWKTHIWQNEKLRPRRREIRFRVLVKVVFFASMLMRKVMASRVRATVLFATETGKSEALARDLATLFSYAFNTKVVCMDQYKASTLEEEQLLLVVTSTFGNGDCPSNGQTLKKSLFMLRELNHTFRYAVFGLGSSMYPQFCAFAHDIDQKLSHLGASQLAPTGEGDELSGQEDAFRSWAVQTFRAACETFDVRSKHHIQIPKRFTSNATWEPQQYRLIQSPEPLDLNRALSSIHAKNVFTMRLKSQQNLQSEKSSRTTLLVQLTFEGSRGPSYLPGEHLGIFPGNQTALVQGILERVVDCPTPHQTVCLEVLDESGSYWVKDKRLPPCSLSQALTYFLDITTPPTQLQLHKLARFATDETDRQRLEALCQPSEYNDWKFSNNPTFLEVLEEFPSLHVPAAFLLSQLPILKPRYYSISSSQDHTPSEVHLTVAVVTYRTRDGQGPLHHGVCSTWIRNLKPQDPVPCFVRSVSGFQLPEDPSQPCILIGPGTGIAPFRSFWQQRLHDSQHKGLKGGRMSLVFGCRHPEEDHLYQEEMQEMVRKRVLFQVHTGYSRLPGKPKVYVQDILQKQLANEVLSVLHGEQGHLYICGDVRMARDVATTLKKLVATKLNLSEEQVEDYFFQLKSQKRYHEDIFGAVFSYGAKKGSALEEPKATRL
Method in brief: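 Murine iNOS inhibition was measured against L-arginine as substrate in a hemoglobin capture assay at 30 °C, without calcium or calmodulin. The mix held NADPH, 0.125 mg/mL ferrous hemoglobin-A₀ and H₄B in 100 mM HEPES (pH 7.5). Enzyme addition initiated the reaction, and NO-mediated oxidation was monitored at 401 nm.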

[2] = molecular target: Nitric oxide synthase 1 (Rattus norvegicus) (UniProt P29476); assay: Inhibition of rat nNOS assessed as nitric oxide-mediated oxidation of haemoglobin-A0 at 300 uM using L-arginine by haemoglobin capture assay
Method in brief: (§1)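 For eNOS (bovine) and nNOS (rat), inhibition was tested as the effect of compound on L-arginine turnover, by hemoglobin capture at 30 °C. Buffer was 100 mM HEPES (pH 7.5) with 1.0 mM CaCl₂, 600 unit/mL calmodulin, NADPH, 0.125 mg/mL ferrous hemoglobin-A₀ and H₄B. Reactions were started with enzyme, and hemoglobin-A₀ oxidation was read at 401 nm.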

[3] = molecular target: T2, Nitric oxide synthase 3 (Bos taurus) (UniProt P29473); assay: Inhibition of bovine eNOS assessed as nitric oxide-mediated oxidation of haemoglobin-A0 at 300 uM using L-arginine by haemoglobin capture assay; method in brief: as §1
T2 sequence (whole entry): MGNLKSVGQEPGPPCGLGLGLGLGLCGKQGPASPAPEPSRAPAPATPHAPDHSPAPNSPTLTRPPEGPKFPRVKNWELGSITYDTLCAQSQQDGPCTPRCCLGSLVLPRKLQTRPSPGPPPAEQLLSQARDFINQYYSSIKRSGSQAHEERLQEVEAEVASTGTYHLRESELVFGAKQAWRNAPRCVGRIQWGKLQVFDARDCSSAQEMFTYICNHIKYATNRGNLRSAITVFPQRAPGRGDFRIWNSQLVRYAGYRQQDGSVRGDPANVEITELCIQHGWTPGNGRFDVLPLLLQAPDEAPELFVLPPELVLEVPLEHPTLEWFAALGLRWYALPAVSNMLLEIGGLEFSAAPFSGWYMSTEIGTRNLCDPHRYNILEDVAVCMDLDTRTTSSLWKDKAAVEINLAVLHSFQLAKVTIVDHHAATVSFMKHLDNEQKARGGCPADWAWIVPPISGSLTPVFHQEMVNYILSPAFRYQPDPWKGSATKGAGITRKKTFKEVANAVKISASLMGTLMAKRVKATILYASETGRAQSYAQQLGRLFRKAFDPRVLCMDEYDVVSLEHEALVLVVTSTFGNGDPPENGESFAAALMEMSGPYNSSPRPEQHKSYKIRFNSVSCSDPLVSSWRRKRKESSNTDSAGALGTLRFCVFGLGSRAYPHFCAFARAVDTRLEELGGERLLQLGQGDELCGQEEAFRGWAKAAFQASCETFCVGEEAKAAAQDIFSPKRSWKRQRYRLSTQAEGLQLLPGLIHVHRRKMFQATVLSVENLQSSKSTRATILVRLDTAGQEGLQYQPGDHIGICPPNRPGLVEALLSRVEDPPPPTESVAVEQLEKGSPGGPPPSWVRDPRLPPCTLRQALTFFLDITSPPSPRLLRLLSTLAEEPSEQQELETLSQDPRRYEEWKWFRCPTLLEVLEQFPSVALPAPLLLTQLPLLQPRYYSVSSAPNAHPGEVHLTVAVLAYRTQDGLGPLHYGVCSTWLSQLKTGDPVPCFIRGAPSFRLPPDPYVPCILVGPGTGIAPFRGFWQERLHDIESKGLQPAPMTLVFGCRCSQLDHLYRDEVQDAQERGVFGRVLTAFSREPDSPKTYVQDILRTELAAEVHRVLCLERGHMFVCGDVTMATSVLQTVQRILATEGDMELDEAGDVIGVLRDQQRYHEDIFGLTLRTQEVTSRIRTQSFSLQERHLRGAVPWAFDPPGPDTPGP

[4] = Selectivity ratio of km rat nNOS to km mouse iNOS by Michaelis-Menten equation analysis
[5] = Selectivity ratio of km for bovine eNOS to km for mouse iNOS by Michaelis-Menten equation analysis

Nitric oxide synthase 1 (Rattus norvegicus), sequence (P29476 whole entry): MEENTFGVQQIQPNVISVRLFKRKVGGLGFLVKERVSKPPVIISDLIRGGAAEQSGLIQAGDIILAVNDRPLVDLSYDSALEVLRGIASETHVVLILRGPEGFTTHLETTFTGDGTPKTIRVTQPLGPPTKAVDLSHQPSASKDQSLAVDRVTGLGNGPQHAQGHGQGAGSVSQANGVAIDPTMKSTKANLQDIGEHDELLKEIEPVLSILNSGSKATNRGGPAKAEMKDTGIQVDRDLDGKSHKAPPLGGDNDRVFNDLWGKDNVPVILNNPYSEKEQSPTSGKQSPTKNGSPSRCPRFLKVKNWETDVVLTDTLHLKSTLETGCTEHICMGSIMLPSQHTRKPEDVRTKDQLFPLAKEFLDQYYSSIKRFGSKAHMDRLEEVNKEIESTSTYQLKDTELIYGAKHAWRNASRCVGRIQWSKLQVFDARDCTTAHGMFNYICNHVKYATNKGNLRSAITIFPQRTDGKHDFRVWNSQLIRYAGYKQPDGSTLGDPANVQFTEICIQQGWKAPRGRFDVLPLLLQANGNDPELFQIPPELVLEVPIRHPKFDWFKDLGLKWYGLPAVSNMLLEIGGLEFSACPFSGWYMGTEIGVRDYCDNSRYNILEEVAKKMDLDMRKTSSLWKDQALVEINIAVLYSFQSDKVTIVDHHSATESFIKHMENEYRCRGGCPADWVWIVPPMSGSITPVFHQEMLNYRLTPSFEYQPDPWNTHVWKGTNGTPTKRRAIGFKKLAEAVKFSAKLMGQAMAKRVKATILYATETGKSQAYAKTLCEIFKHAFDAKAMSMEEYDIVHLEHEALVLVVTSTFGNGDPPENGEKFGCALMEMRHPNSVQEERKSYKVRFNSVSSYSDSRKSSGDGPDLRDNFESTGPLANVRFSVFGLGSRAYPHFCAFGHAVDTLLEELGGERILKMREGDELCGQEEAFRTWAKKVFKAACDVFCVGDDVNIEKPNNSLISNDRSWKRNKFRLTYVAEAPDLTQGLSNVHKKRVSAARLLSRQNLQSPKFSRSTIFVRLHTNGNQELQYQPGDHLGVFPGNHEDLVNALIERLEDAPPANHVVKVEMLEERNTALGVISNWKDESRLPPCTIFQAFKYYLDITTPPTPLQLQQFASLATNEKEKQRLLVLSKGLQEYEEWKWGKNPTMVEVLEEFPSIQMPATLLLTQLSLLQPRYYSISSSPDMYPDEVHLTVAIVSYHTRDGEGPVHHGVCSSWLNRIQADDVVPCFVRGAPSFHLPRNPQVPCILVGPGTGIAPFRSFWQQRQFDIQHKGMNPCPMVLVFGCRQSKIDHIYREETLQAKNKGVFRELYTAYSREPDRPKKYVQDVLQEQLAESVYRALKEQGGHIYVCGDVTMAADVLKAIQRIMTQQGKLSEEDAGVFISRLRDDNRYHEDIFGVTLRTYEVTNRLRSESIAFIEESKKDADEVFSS

N=C(N)NC[C@@H]1C[C@H]1[C@@H](N)C(=O)O
inhibition [1]: 19% | inhibition [2]: 13% | inhibition [3]: 4%

N=C(N)NC[C@H]1C[C@H]1[C@@H](N)C(=O)O
inhibition [1]: 14% | inhibition [2]: 30% | inhibition [3]: 27%

N=C(N)NC[C@H]1C[C@@H]1[C@H](N)C(=O)O
Ratio [4]: 2.6 | Ratio [5]: 5.6

N=C(N)NC[C@H]1C[C@H]1[C@H](N)C(=O)O
Ratio [4]: 2.3 | Ratio [5]: 3.6

N=C(N)NC[C@@H]1C[C@@H]1[C@H](N)C(=O)O
inhibition [1]: 22% | inhibition [2]: 30% | inhibition [3]: 16%

N=C(N)NC[C@@H]1C[C@@H]1[C@@H](N)C(=O)O
inhibition [1]: 24% | inhibition [2]: 10% | inhibition [3]: 4%

N=C(N)NC[C@H]1C[C@@H]1[C@@H](N)C(=O)O
inhibition [1]: 19% | inhibition [2]: 5% | inhibition [3]: 23%

N=C(N)NCCC[C@H](N)C(=O)O
Ratio [4]: 3.5 | Ratio [5]: 8.6

N=C(N)NC[C@@H]1C[C@H]1[C@H](N)C(=O)O
inhibition [1]: 26% | inhibition [2]: 16% | inhibition [3]: 45%
